In PMC6512341 (ACS chemical neuroscience, 2018):
Each block holds one molecule with its values, some of them ahead of it.

Experiments:
[1] = target: T1, HDAC6 (Homo sapiens, UniProt Q9UBN7); assay: HDAC1–11 enzyme assays; type: biochemical; conditions: for HDAC6 activity (in words): Figure 1a, compared with phenylhydroxamate 1
T1 sequence (Q9UBN7 1-1215): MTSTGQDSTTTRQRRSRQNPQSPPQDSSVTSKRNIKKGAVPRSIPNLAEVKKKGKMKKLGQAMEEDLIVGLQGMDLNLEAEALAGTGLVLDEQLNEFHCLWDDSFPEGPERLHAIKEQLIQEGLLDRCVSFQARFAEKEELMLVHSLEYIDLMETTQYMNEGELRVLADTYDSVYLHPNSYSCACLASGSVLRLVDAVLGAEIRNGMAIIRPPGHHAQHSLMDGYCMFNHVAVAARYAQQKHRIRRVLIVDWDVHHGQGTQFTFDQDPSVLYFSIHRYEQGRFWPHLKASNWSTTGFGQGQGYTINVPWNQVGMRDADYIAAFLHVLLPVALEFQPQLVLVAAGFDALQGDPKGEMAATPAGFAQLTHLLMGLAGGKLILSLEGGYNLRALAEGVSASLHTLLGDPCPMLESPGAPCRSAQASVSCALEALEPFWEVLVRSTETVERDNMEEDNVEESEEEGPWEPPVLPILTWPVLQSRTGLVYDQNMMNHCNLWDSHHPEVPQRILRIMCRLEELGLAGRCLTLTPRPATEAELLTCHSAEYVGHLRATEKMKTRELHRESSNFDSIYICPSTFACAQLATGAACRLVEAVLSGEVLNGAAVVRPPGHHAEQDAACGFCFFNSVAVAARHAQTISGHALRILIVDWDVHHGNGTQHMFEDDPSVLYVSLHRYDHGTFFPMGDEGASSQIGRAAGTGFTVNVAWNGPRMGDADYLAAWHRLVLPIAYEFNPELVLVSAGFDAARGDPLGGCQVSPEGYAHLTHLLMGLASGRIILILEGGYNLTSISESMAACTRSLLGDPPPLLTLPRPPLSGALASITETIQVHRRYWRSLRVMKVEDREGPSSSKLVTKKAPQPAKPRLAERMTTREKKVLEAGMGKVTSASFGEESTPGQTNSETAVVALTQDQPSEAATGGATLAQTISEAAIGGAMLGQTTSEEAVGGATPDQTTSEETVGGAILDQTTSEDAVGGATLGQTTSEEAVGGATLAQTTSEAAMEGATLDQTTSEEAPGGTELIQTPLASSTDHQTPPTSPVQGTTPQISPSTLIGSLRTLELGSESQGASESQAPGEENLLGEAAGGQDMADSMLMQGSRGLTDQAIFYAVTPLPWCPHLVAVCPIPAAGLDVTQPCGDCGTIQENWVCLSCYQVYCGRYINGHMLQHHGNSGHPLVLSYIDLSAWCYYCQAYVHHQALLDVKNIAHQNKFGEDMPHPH

[2] = tested on: MDCK-MDR1 cell line; assay: Permeability studies in MDCK-MDR1 cells; type: in vitro ADME; conditions: MDCK-MDR1 cell line
[3] = tested on: MDR1; assay: Permeability studies in MDCK-MDR1 cells; type: in vitro ADME; conditions: dog, MDCK-MDR1
[4] = tested on: MDR1 (P-gp); assay: Permeability studies in MDCK-MDR1 cells; type: in vitro ADME; conditions: dog, MDCK-MDR1, efflux ratio, MDCK-MDR1 cell line
[5] = tested on: class IIa isoforms; assay: HDAC1–11 enzyme assays; type: biochemical, human; conditions: Figure 2b and c
Procedure, shortened: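 Human full-length recombinant HDAC4, 5, 7 and 9 with fluorogenic Ac-LGK(TFA)-AMC substrate. Enzyme–compound preincubation 5–10 min, then 2 h at 30 °C. Developer added; fluorescence read at plateau. 10-dose, 3-fold dilutions from 30 µM, in duplicate. IC50 from sigmoidal fit.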

[6] = target: hERG (Homo sapiens, UniProt Q12809); assay: hERG test in HEK293 cells; type: cell-based
[7] = tested on: TA98, TA100, TA1535, TA1537, WP2 uvrA; assay: Ames test; type: cell-based, Salmonella typhimurium, Escherichia coli; conditions: presence and absence of S9 mix
[8] = Pilot brain and plasma pharmacokinetic studies of SW-100; type: in vivo, C57BL/6 male mice; conditions: male, C57BL/6, mouse, ip, 20 mg/kg
[9] = Hepatocyte stability, human; type: in vitro ADME; conditions: hepatocytes
[10] = target: CYP3A4 (Homo sapiens, UniProt P08684); assay: CYP inhibition, 3A4; type: in vitro ADME
[11] = tested on: acetylated histone 3; assay: Histone acetylation in N2a cells; type: cell-based; conditions: compared to vehicle
Procedure, shortened: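 N2a cells treated at 1 µM or 10 nM; reference HDAC inhibitors served as positive controls. Histones extracted by kit; protein by micro BCA. Samples denatured in reducing buffer at 95 °C for 5 min and blotted to PVDF. Blocked in 5% BSA/TBST 1 h at RT; primaries overnight: acetyl-H3 K9+K14 1:1000, histone 4 1:1000. Ratios normalized to vehicle; n = 4; one-way ANOVA vs vehicle.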

[12] = target: CYP2D6 (Homo sapiens, UniProt P10635); assay: CYP inhibition, 2D6; type: in vitro ADME
[13] = Liver microsomal stability, mouse; type: in vitro ADME; conditions: liver microsomes
[14] = Hepatocyte stability, mouse; type: in vitro ADME; conditions: hepatocytes
[15] = target: T2, CYP1A2 (Homo sapiens, UniProt P05177); assay: CYP inhibition, 1A2; type: in vitro ADME
T2 sequence (P05177 1-516): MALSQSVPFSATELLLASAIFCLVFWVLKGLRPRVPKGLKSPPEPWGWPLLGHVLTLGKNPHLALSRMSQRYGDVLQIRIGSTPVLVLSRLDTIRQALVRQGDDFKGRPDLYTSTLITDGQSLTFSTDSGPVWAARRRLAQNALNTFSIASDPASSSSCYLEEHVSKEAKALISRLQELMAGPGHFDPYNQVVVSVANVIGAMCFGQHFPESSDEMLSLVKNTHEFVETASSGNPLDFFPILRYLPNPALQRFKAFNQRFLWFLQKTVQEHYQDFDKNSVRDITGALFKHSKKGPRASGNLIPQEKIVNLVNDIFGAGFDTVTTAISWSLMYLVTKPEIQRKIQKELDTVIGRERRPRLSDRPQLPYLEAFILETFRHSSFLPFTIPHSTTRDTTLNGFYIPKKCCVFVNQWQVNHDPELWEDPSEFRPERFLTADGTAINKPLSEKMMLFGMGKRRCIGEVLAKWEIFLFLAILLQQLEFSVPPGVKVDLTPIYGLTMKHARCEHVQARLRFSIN

[16] = Liver microsomal stability, human; type: in vitro ADME; conditions: liver microsomes
[17] = target: CYP2C9 (Homo sapiens, UniProt P11712); assay: CYP inhibition, 2C9; type: in vitro ADME
[18] = tested on: acetylated α-tubulin; assay: α-Tubulin acetylation studies in HEK293 cells; type: cell-based; conditions: 0.01, 0.1, 1, and 10 μM
Procedure, shortened: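 HEK293 cells plated 24 h ahead and treated at 70% confluency with 10 nM–10 µM. Lysed in MPER with protease inhibitors; 2 µg protein boiled, run on 12% gel, transferred to PVDF. Blocked in 5% milk/TBST; anti-acetyl-tubulin 1:3000 overnight at 4 °C, then HRP secondary 1:5000; ECL. Reprobed for total α-tubulin at 1:1000. Densitometric ratio normalized to 10 µM reference HDAC6 inhibitor; n = 3–4; one-way ANOVA vs vehicle.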

[19] = tested on: acetylated α-tubulin; assay: Immunoblot of acetylated α-tubulin in mouse hippocampus; type: in vivo, mice; conditions: 20 mg/kg, 2 h after treatment
Procedure, shortened: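 Male C57BL/6 WT and Fmr1−/− mice, 8–10 weeks old, given 20 mg/kg IP twice daily on days 1–2, plus a dose 1 h before cognitive testing on days 3 and 4. Hippocampi taken 2 h after treatment and homogenized in Tris pH 7.4 lysis buffer with protease and phosphatase inhibitors. Spun at 20,800 × g for 10 min; Bradford assay. 10 µg protein run on SDS-PAGE to nitrocellulose; acetyl-α-tubulin and α-tubulin antibodies at 1:4000.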

[20] = target: CYP2C19 (Homo sapiens, UniProt P33261); assay: CYP inhibition, 2C19; type: in vitro ADME
[21] = tested on: Fmr1^−/− mice; assay: Temporal order memory task; type: in vivo; conditions: 20 mg/kg IP
[22] = tested on: Fmr1^−/− mice; assay: Novel object recognition task; type: in vivo; conditions: 20 mg/kg IP
[23] = tested on: acetylated α-tubulin; assay: α-Tubulin acetylation in N2a cells; type: cell-based; conditions: compared to vehicle
[24] = Brain/plasma pilot PK studies of TubA; type: in vivo; conditions: IV administration, WT mice
[25] = cited from earlier work

CYP3A4, sequence (P08684 whole entry): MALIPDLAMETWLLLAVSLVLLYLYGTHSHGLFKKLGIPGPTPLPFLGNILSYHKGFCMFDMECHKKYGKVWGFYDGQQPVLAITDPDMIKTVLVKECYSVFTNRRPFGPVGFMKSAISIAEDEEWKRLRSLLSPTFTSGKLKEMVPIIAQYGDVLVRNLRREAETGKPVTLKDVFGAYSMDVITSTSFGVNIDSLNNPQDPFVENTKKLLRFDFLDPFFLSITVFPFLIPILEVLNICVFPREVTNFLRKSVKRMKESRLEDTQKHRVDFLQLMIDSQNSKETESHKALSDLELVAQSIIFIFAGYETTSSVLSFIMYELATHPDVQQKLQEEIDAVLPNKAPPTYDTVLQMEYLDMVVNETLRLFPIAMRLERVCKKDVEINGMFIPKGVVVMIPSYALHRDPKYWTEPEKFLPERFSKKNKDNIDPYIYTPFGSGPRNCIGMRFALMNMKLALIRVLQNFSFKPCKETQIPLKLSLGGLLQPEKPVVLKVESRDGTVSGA
CYP2D6, sequence (P10635 whole entry): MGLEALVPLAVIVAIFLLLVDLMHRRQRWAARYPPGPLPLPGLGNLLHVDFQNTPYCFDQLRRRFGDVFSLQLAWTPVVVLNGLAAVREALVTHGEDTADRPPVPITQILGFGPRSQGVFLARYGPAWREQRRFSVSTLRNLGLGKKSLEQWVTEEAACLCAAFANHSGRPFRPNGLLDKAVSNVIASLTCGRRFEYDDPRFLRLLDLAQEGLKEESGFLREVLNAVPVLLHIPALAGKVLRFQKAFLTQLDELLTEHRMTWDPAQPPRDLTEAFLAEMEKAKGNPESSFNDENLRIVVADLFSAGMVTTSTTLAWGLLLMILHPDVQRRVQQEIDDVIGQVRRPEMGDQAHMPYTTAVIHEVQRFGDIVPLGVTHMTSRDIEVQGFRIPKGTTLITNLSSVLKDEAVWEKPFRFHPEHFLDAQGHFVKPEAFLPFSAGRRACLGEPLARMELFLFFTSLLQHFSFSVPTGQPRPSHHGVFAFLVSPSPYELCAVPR
CYP2C9, sequence (P11712 whole entry): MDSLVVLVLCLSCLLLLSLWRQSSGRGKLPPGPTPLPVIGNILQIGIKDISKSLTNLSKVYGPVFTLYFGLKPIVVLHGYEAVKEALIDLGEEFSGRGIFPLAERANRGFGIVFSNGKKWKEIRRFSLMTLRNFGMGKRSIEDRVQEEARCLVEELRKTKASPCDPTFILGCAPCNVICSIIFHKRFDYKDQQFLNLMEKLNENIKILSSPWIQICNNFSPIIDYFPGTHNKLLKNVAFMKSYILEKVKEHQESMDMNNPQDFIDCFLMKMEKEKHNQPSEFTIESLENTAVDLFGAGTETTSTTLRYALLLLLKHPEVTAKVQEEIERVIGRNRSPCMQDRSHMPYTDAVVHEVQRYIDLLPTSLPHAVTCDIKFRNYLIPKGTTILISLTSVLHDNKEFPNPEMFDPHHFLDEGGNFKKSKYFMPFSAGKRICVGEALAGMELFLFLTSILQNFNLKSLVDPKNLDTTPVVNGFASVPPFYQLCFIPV
hERG, sequence (Q12809 whole entry): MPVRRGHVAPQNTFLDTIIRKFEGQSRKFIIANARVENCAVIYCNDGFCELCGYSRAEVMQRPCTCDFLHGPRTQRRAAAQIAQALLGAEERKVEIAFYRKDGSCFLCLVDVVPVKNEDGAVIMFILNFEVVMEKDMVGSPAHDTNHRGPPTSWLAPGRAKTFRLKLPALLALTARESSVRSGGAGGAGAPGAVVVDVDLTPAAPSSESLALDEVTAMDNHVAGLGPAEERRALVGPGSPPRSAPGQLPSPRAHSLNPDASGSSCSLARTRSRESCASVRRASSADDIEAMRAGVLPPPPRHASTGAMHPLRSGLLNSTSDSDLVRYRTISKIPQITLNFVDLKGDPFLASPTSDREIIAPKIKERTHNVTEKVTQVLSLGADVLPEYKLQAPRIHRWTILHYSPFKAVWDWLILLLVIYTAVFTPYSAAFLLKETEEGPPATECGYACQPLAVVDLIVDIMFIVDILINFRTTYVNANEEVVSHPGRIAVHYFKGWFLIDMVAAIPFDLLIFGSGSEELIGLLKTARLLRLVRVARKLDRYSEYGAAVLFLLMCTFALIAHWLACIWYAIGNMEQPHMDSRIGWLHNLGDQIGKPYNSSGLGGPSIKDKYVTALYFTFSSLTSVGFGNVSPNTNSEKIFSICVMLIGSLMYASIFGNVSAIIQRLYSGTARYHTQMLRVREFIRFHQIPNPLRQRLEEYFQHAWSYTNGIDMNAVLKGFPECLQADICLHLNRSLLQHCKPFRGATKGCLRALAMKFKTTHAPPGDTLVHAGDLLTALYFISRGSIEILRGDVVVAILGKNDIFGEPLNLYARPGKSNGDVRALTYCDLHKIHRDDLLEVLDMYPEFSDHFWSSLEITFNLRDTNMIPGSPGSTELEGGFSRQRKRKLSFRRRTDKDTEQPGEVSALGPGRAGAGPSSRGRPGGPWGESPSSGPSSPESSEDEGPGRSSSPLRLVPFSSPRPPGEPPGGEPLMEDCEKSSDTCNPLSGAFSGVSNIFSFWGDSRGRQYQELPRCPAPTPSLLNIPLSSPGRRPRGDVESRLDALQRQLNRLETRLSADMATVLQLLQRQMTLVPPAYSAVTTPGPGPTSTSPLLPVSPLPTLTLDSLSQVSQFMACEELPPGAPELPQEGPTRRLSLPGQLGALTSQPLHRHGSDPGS
CYP2C19, sequence (P33261 whole entry): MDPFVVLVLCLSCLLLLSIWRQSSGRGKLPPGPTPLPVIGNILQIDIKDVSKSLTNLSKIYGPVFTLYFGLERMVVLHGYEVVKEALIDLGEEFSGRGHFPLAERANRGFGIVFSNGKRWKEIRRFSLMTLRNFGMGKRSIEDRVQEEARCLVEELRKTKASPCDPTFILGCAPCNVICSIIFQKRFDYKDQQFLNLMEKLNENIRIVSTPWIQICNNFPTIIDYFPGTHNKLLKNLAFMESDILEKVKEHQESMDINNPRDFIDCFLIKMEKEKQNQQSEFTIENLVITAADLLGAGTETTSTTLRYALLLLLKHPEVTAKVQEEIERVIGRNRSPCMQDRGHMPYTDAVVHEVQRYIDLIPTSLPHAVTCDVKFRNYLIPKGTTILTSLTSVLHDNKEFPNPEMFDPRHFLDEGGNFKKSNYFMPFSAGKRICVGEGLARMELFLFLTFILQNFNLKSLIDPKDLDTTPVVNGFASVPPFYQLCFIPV

- HDAC6 activity (in words) [1]: reduced HDAC6 activity
Compound: CCN(CC)Cc1ccc(C(=O)NO)cc1 [Compound 2, 4-[(Diethylamino)methyl]-N-hydroxybenzamide]

- HDAC6 activity (in words) [1]: reduced HDAC6 activity
Compound: O=C(NO)c1ccc(CN2CCCC2)cc1 [Compound 3, N-Hydroxy-4-(pyrrolidin-1-ylmethyl)benzamide]

- efflux ratio [2]: 3.23
- Papp A→B at 2 h [3]: 44.4 nm/s
- Papp B→A at 2 h [3]: 134 nm/s
- efflux ratio at 2 h [4]: > 2.5
- activity against the class IIa isoforms (in words) [5]: strong activity
Compound: Cc1nc2ccc(F)cc2n1Cc1ccc(C(=O)NO)cc1 [Compound 8, 4-[(6-Fluoro-2-methyl-1-benzimidazolyl)methyl]-N-hydroxybenzamide]

- efflux ratio [2]: 9.83
- Papp A→B at 2 h [3]: 20 nm/s
- Papp B→A at 2 h [3]: 197 nm/s
- selectivity against HDAC8 (in words) ([1]; Figure 2b and c): poorer selectivity
- selectivity against the class I HDACs 1, 2, and 3 (in words) ([1]; Figure 2b and c): high selectivity
- brain/plasma ratio ([24]; 8 min): 0.15
- brain/plasma ratio ([24]; 60 min): 0.86
Compound: CN1CCc2c(c3ccccc3n2Cc2ccc(C(=O)NO)cc2)C1 [TubA, tubastatin A, reference compound]
- AUCbrain/AUCplasma [25]: 0.18

The next lines start with the molecule.

Compound: Cc1nc2ccccc2n1Cc1ccc(C(=O)NO)cc1F [Compound 9, 3-Fluoro-N-hydroxy-4-[(2-methyl-1-benzimidazolyl)methyl]-benzamide]
- efflux ratio [2]: 4.23
- Papp A→B at 2 h [3]: 38.9 nm/s
- Papp B→A at 2 h [3]: 132 nm/s
- efflux ratio at 2 h [4]: > 2.5
- activity against the class IIa isoforms (in words) [5]: strong activity

Compound: O=C(NO)c1ccc(CN2CCCc3cc(Cl)ccc32)cc1 [SW-100, 4-((6-Chloro-3,4-dihydroquinolin-1(2H)-yl)methyl)-N-hydroxybenzamide]
- Papp A→B at 2 h [3]: 45.8 nm/s
- Papp B→A at 2 h [3]: 23.3 nm/s
- IC50 [6]: 12.2 µM
- Ames test [7]: negative
- concentration at 1 h ([8]; brain): 0.142 ± 0.0523 µg/mL
- concentration at 4 h ([8]; brain): 0.0115 ± 0.0003 µg/mL
- Kp at 1 h ([8]; brain/plasma): 2.44
- concentration at 1 h ([8]; plasma): 0.0582 ± 0.0249 µg/mL
- concentration at 4 h ([8]; plasma): 0.00252 ± 0.00013 µg/mL
- half-life [9]: 30 min
- inhibition at 10 µM [10]: -0.63%
- levels of acetylated histone 3 to histone 4 [11]: < 1.5 fold
- inhibition at 10 µM [12]: 2.51%
- half-life [13]: 23 min
- half-life [14]: 10 min
- inhibition at 10 µM [15]: 20.5%
- half-life [16]: 23 min
- inhibition at 10 µM [17]: 18.8%
- effect on acetylated α-tubulin levels (in words) [18]: more obvious increase in the acetylated α-tubulin levels in a dose-dependent manner
- acetylated α-tubulin levels in the hippocampus ([19]; Fmr1^−/− mice): significantly increased
- hippocampal α-tubulin acetylation ([19]; WT mice): no significant influence
- inhibition at 10 µM [20]: 83.2%
- temporal order: time exploring first versus most recent object [21]: spent significantly more time exploring the first object compared to the most recent object presented
- novel object recognition: time exploring novel versus familiar object ([22]; Fmr1^−/− mice): spent significantly more time exploring the novel object than the familiar object
- novel object recognition ([22]; WT mice): did not alter the novel object recognition of WT mice

Compound: CC(/C=C/C(=O)NO)=C\[C@@H](C)C(=O)c1ccc(N(C)C)cc1 [TSA, Trichostatin A, reference compound]
- levels of acetylated histone 3 to histone 4 [11]: increased levels of both acetylated α-tubulin and acetylated histone H3 significantly
- ratio of acetylated α-tubulin to α-tubulin [23]: increased levels of both acetylated α-tubulin and acetylated histone H3 significantly
